Measured values: ChEMBL document CHEMBL4364284, “Design, Synthesis, and Efficacy Testing of Nitroethylene- and 7-Nitrobenzoxadiazol-Based Flavodoxin Inhibitors against Helicobacter pylori Drug-Resistant Clinical Strains and in Helicobacter pylori-Infected Mice” (J Med Chem, 2019)
In brackets after ≈: the same amount, converted by molar mass. Activity calls are given as the source filed them. The calls are words filed in the database; no cut-off is given here.

How the values were obtained:
[1] = Toxicity in NMRI mouse infected with Helicobacter pylori SS1 assessed as change in body weight at 0.1 to 1 mg/100g, po administered daily via gavage for 8 days starting from 1 week post-infection; assay type: organism-based; conditions: in vivo
[2] = target: T1, Flavodoxin (Helicobacter pylori (strain ATCC 700392 / 26695) (Campylobacter pylori)) (UniProt O25776); test: Inhibition of flavodoxin in Mnz-resistant Helicobacter pylori NCTC 11637 ATCC 43504 assessed as reduction in bacterial growth measured after 48 hrs by resazurin staining-based microdilution method; conditions: Helicobacter pylori NCTC 11637 = CCUG 17874 = ATCC 43504
T1 sequence (whole entry): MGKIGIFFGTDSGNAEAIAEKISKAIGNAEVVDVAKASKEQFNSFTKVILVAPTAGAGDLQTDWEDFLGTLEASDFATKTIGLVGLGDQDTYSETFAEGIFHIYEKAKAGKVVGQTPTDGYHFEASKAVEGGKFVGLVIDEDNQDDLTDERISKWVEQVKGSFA
Outline: (§1)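 Broth microdilution in brain heart infusion with 4% FBS. Inoculum diluted to OD600 0.01. Two-fold dilutions from a DMSO stock cover 64–0.031 μg/mL, with DMSO ≤1% v/v. Incubated 48 h at 37 °C under microaerophilic conditions. MIC is the lowest concentration giving complete growth inhibition, read by resazurin colour change and confirmed by spotting on blood agar. Run twice in triplicate.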

[3] = tested on: Helicobacter pylori; test: Antibacterial activity against Helicobacter pylori SS1 infected in NMRI mouse assessed as reduction in gastric colonization at 0.1 to 1 mg/100g, po administered daily via gavage for 8 days starting from 1 week post-infection and measured 8 days post-last dose; assay type: functional, organism-based
Outline: (§2)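 From day 8, compound given daily by oral gavage for 8 days in 100 μL of 5–10% DMSO/95–90% olive oil. Sacrificed day 24; stomach homogenate CFU/g counted after 5 days microaerophilic culture at 37 °C. Infected vehicle-treated controls; Mann-Whitney U and unpaired t tests, p ≤ 0.05.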

[4] = target: T1, Flavodoxin (Helicobacter pylori (strain ATCC 700392 / 26695) (Campylobacter pylori)); test: Inhibition of flavodoxin in Helicobacter pylori SS1 assessed as reduction in bacterial growth measured after 48 hrs by resazurin staining-based microdilution method; outline: as §1
[5] = Therapeutic index, ratio of MCC50 for human HeLa cells to MIC for inhibition of flavodoxin in Helicobacter pylori ATCC 700392 26695 assessed as reduction in bacterial growth; assay type: toxicity; conditions: HeLa cells versus Helicobacter pylori ATCC 700392 26695, read-out: TI
Outline: (§3)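 TI is MCC50/MIC. For MCC50, HeLa cells (30 000/well, DMEM with 10% FBS) were exposed to compound at 25–1000 μM final. Viability by XTT at 450/650 nm; MCC50 is the concentration giving 50% lysis from viability curves. Run twice in triplicate.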

[6] = Toxicity in NMRI mouse assessed as change in body weight at 0.1 to 1 mg/100g, po administered daily via gavage for 8 days; assay type: organism-based; conditions: in vivo, 192 h
[7] = Toxicity in NMRI mouse infected with Helicobacter pylori SS1 assessed as change in appetite at 0.1 to 1 mg/100g, po administered daily via gavage for 8 days starting from 1 week post-infection; assay type: organism-based; conditions: in vivo
[8] = tested on: Escherichia coli; test: Effect on growth of Escherichia coli DH5[alpha] after 48 hrs by resazurin-dye based microdilution assay; assay type: organism-based
[9] = Therapeutic index, ratio of MCC50 for human HeLa cells to MIC for inhibition of flavodoxin in Helicobacter pylori SS1 assessed as reduction in bacterial growth; assay type: toxicity; conditions: HeLa cells versus Helicobacter pylori SS1, read-out: TI; outline: as §3
[10] = target: T1, Flavodoxin (Helicobacter pylori (strain ATCC 700392 / 26695) (Campylobacter pylori)); test: Binding affinity to Helicobacter pylori flavodoxin by isothermal titration calorimetric method
[11] = tested on: Staphylococcus aureus; test: Effect on growth of Staphylococcus aureus ATCC 1228 after 48 hrs by resazurin-dye based microdilution assay; assay type: organism-based
[12] = target: T1, Flavodoxin (Helicobacter pylori (strain ATCC 700392 / 26695) (Campylobacter pylori)); test: Inhibition of flavodoxin in Helicobacter pylori ATCC 700392 26695 assessed as reduction in bacterial growth measured after 48 hrs by resazurin staining-based microdilution method; conditions: Helicobacter pylori 26695; outline: as §1
[13] = Cytotoxicity against human HeLa cells assessed as reduction in cell viability by XTT assay; assay type: cell-based; conditions: read-out: MCC50
Outline: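 HeLa cells grown in DMEM with 10% FBS, penicillin and streptomycin at 37 °C, 5% CO2; 30 000 cells/well. XTT viability read at 450 and 650 nm. MCC50 (50% lysis) came from viability-versus-concentration curves. Two experiments, each in triplicate.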

[14] = Therapeutic index, ratio of MCC50 for human HeLa cells to MIC for inhibition of flavodoxin in Mnz-resistant Helicobacter pylori NCTC 11637 ATCC 43504 assessed as reduction in bacterial growth; assay type: toxicity; conditions: read-out: TI; outline: as §3
[15] = target: T1, Flavodoxin (Helicobacter pylori (strain ATCC 700392 / 26695) (Campylobacter pylori)); test: Binding affinity to Helicobacter pylori flavodoxin by thermal upshift assay
[16] = tested on: Helicobacter pylori; test: Antibacterial activity against Helicobacter pylori SS1 infected in NMRI mouse assessed as bacterial eradication at 20 mg/100g, po administered daily via gavage for 8 days starting from 1 week post-infection and measured 8 days post-last dose; assay type: functional, organism-based
Outline: as §2, with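 “Female 6-week-old SPF NMRI mice, 7 per condition, infected orogastrically on days 1 and 3 with 100 μL Hp SS1 (5 × 10^8 CFU/mL). From” for “From”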

[17] = Toxicity in NMRI mouse infected with Helicobacter pylori SS1 assessed as change in appetite at 10 to 20 mg/100g, po administered daily via gavage for 8 days starting from 1 week post-infection; assay type: organism-based; conditions: in vivo
Outline: (§4)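 Female 6-week-old SPF NMRI mice infected orogastrically with Hp SS1 on days 1 and 3. Compound in 5–10% DMSO/olive oil (100 μL) given by daily oral gavage for 8 days from day 8. Body weight and appetite were monitored during treatment; infected controls received vehicle alone.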

[18] = Toxicity in NMRI mouse assessed as change in body weight at 10 to 20 mg/100g, po administered daily via gavage for 8 days; assay type: organism-based; conditions: in vivo, 192 h
[19] = tested on: Helicobacter pylori; test: Antibacterial activity against Helicobacter pylori SS1 infected in NMRI mouse assessed as reduction in gastric colonization at 20 mg/100g, po administered daily via gavage for 8 days starting from 1 week post-infection and measured 8 days post-last dose; assay type: functional, organism-based
Outline: as §2, with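 “Female 6-week-old SPF NMRI mice, 7 per condition, infected orogastrically on days 1 and 3 with 100 μL Hp SS1 (5 × 10^8 CFU/mL). From” for “From”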

[20] = Toxicity in NMRI mouse infected with Helicobacter pylori SS1 assessed as change in body weight at 10 to 20 mg/100g, po administered daily via gavage for 8 days starting from 1 week post-infection; assay type: organism-based; conditions: in vivo; outline: as §4
[21] = Therapeutic index, ratio of MCC50 for human HeLa cells to MIC for inhibition of flavodoxin in clarithromycin/metronidazole-resistant Helicobacter pylori isolate 4 assessed as reduction in bacterial growth; assay type: toxicity; conditions: read-out: TI; outline: as §3
[22] = Therapeutic index, ratio of MCC50 for human HeLa cells to MIC for inhibition of flavodoxin in metronidazole-resistant Helicobacter pylori isolate 3 assessed as reduction in bacterial growth; assay type: toxicity; conditions: read-out: TI; outline: as §3
[23] = Therapeutic index, ratio of MCC50 for human HeLa cells to MIC for inhibition of flavodoxin in metronidazole-resistant Helicobacter pylori isolate 2 assessed as reduction in bacterial growth; assay type: toxicity; conditions: read-out: TI; outline: as §3
[24] = Therapeutic index, ratio of MCC50 for human HeLa cells to MIC for inhibition of flavodoxin in metronidazole-resistant Helicobacter pylori isolate 1 assessed as reduction in bacterial growth; assay type: toxicity; conditions: read-out: TI; outline: as §3
[25] = Therapeutic index, ratio of MCC50 for human HeLa cells to MIC for inhibition of flavodoxin in clarithromycin/metronidazole-resistant Helicobacter pylori isolate 6 assessed as reduction in bacterial growth; assay type: toxicity; conditions: read-out: TI; outline: as §3
[26] = Therapeutic index, ratio of MCC50 for human HeLa cells to MIC for inhibition of flavodoxin in rifampicin-resistant Helicobacter pylori isolate 5 assessed as reduction in bacterial growth; assay type: toxicity; conditions: read-out: TI; outline: as §3
[27] = target: T1, Flavodoxin (Helicobacter pylori (strain ATCC 700392 / 26695) (Campylobacter pylori)); test: Inhibition of flavodoxin in clarithromycin/metronidazole-resistant Helicobacter pylori isolate 6 assessed as reduction in bacterial growth measured after 48 hrs by resazurin staining-based microdilution method
[28] = target: T1, Flavodoxin (Helicobacter pylori (strain ATCC 700392 / 26695) (Campylobacter pylori)); test: Inhibition of flavodoxin in metronidazole-resistant Helicobacter pylori isolate 2 assessed as reduction in bacterial growth measured after 48 hrs by resazurin staining-based microdilution method
Outline: (§5)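 Clinical isolates from gastric biopsies of patients who failed ≥2 therapies; resistance classified by EUCAST breakpoints. […] Read by resazurin colour change as the lowest concentration giving complete growth inhibition.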

[29] = target: T1, Flavodoxin (Helicobacter pylori (strain ATCC 700392 / 26695) (Campylobacter pylori)); test: Inhibition of flavodoxin in rifampicin-resistant Helicobacter pylori isolate 5 assessed as reduction in bacterial growth measured after 48 hrs by resazurin staining-based microdilution method; outline: as §5
[30] = target: T1, Flavodoxin (Helicobacter pylori (strain ATCC 700392 / 26695) (Campylobacter pylori)); test: Inhibition of flavodoxin in clarithromycin/metronidazole-resistant Helicobacter pylori isolate 4 assessed as reduction in bacterial growth measured after 48 hrs by resazurin staining-based microdilution method; outline: as §5
[31] = target: T1, Flavodoxin (Helicobacter pylori (strain ATCC 700392 / 26695) (Campylobacter pylori)); test: Inhibition of flavodoxin in metronidazole-resistant Helicobacter pylori isolate 1 assessed as reduction in bacterial growth measured after 48 hrs by resazurin staining-based microdilution method; outline: as §5

SMILES | MIC [2] [µM] | MIC [4] [µM] | selectivity ratio [5] | Activity [8] | selectivity ratio [9] | Activity [10] | Activity [11] | MIC [12] [µM] | CC50 [13] [µM] | selectivity ratio [14] | Activity [15] | Activity [16] | Activity [17] | Activity [18] | Activity [20] | selectivity ratio [21] | selectivity ratio [22] | selectivity ratio [23] | selectivity ratio [24] | selectivity ratio [25] | other results
O=[N+]([O-])/C=C/c1cc(C(F)(F)F)cc(C(F)(F)F)c1 | 3.5 (≈ 0.998 µg/mL) | 1.8 (≈ 0.513 µg/mL) | 8.3 | Non-Toxic | 8.3 | Active | Non-Toxic | 1.8 (≈ 0.513 µg/mL) | 15 | 4.3 | Active |  |  |  |  |  |  |  |  |  | Activity [1]: Non-Toxic; Activity [3]: inactive; Activity [6]: Non-Toxic; Activity [7]: Non-Toxic
NCCc1cc(C(F)(F)F)cc(C(F)(F)F)c1 | 31 (≈ 7.97 µg/mL) | > 249 | > 16 | Non-Toxic |  | Active | Non-Toxic | 31 (≈ 7.97 µg/mL) | > 500 | > 16 | Active | Active | Non-Toxic | Non-Toxic | Non-Toxic |  |  |  |  |  | Activity [19]: Active
NCCc1ccccc1 [PHENETHYLAMINE] | 66 (≈ 8 µg/mL) | 132 (≈ 16 µg/mL) | > 15 | Non-Toxic | > 7.6 | Active | Non-Toxic | 66 (≈ 8 µg/mL) | > 1000 | > 15 | Active |  | Non-Toxic | Non-Toxic | Non-Toxic |  |  |  |  |  | 
O=[N+]([O-])CCc1cc(C(F)(F)F)cc(C(F)(F)F)c1 | 56 (≈ 16.1 µg/mL) | 223 (≈ 64 µg/mL) | > 18 | Non-Toxic | > 4.5 | Active | Non-Toxic | 56 (≈ 16.1 µg/mL) | > 1000 | > 18 | Active | Active | Non-Toxic | Non-Toxic | Non-Toxic | 9 | 9 | 9 | 9 | 9 | selectivity ratio [26]: 9
COc1ccc(CSc2cc(Cl)c(N)c3nonc23)cc1 | 11.8 (≈ 3.8 µg/mL) | 5.9 (≈ 1.9 µg/mL) | > 170 | Non-Toxic | > 170 | Active | Non-Toxic | 5.9 (≈ 1.9 µg/mL) | > 1000 | > 85 | Active |  | Non-Toxic | Non-Toxic | Non-Toxic | 80 | 10 | 322 | 161 | 322 | inhibition [27]: Active; inhibition [28]: Active; inhibition [29]: Active; inhibition [30]: Active; inhibition [31]: Active; selectivity ratio [26]: 40
